# Test results from ChEMBL document CHEMBL1275251, “Mutant selection window and characterization of allelic diversity for ciprofloxacin-resistant mutants of Rhodococcus equi” (Antimicrob Agents Chemother, 2010).
# Calls of active or inactive are those of the source. No cut-off for these calls is given here.
# Key:
# [1] = tested on: Prescottella equi; assay: Antibacterial activity against Rhodococcus equi ATCC 6939T harboring GyrA Ser83Ile mutation selected on 12 ug/ml of compound treated culture by broth microdilution method; format: functional; conditions: Rhodococcus (subgen. Prescottella) equi
# Summary of the method: (§1)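 Mutants were selected by plating at least 1 × 10^10 cells, grown 48 h at 35°C in brain heart infusion broth, on ciprofloxacin-containing Columbia blood agar base for 4 days at 35°C. Each was confirmed by two passages at the selecting concentration and one drug-free passage. MIC was then read by broth microdilution in cation-supplemented Mueller-Hinton broth per CLSI M24-A. Each experiment was done twice.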
# [2] = tested on: Prescottella equi; assay: Antibacterial activity against Rhodococcus equi W5234 harboring GyrA Asp87His mutation selected on 6 ug/ml of compound treated culture by broth microdilution method; format: functional; conditions: Rhodococcus (subgen. Prescottella) equi; summary of the method: as §1
# [3] = tested on: Prescottella equi; assay: Antibacterial activity against Rhodococcus equi ATCC 6939T isolated from lung abscess of horse; format: functional; conditions: Rhodococcus (subgen. Prescottella) equi
# Summary of the method: (§2)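 Cells grown 48 h at 35°C with shaking in brain heart infusion broth, then resuspended. MIC by broth microdilution in cation-supplemented Mueller-Hinton broth per CLSI M24-A. For MIC99 and MPC, ≥1 × 10^10 cells were plated on Columbia blood agar base containing a range of ciprofloxacin concentrations and incubated 4 days at 35°C. Resistant-colony fraction relative to CFU on drug-free plates was plotted against concentration. Run twice.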
# [4] = tested on: Prescottella equi; assay: Antibacterial activity against Rhodococcus equi W5234 selected on 2 ug/ml of compound treated culture by broth microdilution method; format: functional; conditions: Rhodococcus (subgen. Prescottella) equi; summary of the method: as §1
# [5] = tested on: Prescottella equi; assay: Antibacterial activity against Rhodococcus equi W5234 isolated from HIV-positive patient; format: functional; conditions: Rhodococcus (subgen. Prescottella) equi; summary of the method: as §2
# [6] = tested on: Prescottella equi; assay: Antibacterial activity against Rhodococcus equi ATCC 6939T harboring GyrA Ser83Ile mutation selected on 4 ug/ml of compound treated culture by broth microdilution method; format: functional, organism-based; summary of the method: as §1
# [7] = tested on: Prescottella equi; assay: Antibacterial activity against Rhodococcus equi W5234 harboring GyrA Ser83Ile mutation selected on 8 ug/ml of compound treated culture by broth microdilution method; format: functional; conditions: Rhodococcus (subgen. Prescottella) equi; summary of the method: as §1
# [8] = tested on: Prescottella equi; assay: Antibacterial activity against Rhodococcus equi W5234 harboring GyrA Asp87Asn mutation selected on 4 ug/ml of compound treated culture by broth microdilution method; format: functional; conditions: Rhodococcus (subgen. Prescottella) equi; summary of the method: as §1
# [9] = tested on: Prescottella equi; assay: Antibacterial activity against Rhodococcus equi ATCC 6939T harboring GyrA Asp87Tyr mutation selected on 4 ug/ml of compound treated culture by broth microdilution method; format: functional, organism-based; summary of the method: as §1
# [10] = tested on: Prescottella equi; assay: Antibacterial activity against Rhodococcus equi W5234 harboring GyrA Ser83Ile mutation selected on 16 ug/ml of compound treated culture by broth microdilution method; format: functional, organism-based; summary of the method: as §1
# [11] = tested on: Prescottella equi; assay: Antibacterial activity against Rhodococcus equi W5234 selected on 1 ug/ml of compound treated culture by broth microdilution method; format: functional; conditions: Rhodococcus (subgen. Prescottella) equi; summary of the method: as §1
# [12] = tested on: Prescottella equi; assay: Antibacterial activity against Rhodococcus equi W5234 harboring GyrA Asp87Gly mutation selected on 8 ug/ml of compound treated culture by broth microdilution method; format: functional, organism-based; summary of the method: as §1
# [13] = tested on: Prescottella equi; assay: Antibacterial activity against Rhodococcus equi ATCC 6939T harboring GyrA Ser83Arg mutation selected on 6 ug/ml of compound treated culture by broth microdilution method; format: functional, organism-based; summary of the method: as §1
# [14] = tested on: Prescottella equi; assay: Antibacterial activity against Rhodococcus equi ATCC 6939T harboring GyrA Asp87Asn mutation selected on 8 ug/ml of compound treated culture by broth microdilution method; format: functional; conditions: Rhodococcus (subgen. Prescottella) equi; summary of the method: as §1
# [15] = tested on: Prescottella equi; assay: Antibacterial activity against Rhodococcus equi ATCC 6939T harboring GyrA Asp87His mutation selected on 6 ug/ml of compound treated culture by broth microdilution method; format: functional; conditions: Rhodococcus (subgen. Prescottella) equi; summary of the method: as §1
# [16] = tested on: Prescottella equi; assay: Antibacterial activity against Rhodococcus equi W5234 selected on 8 ug/ml of compound treated culture by broth microdilution method; format: functional; conditions: Rhodococcus (subgen. Prescottella) equi; summary of the method: as §1
# [17] = tested on: Prescottella equi; assay: Antibacterial activity against Rhodococcus equi W5234 harboring GyrA Ser83Arg mutation selected on 16 ug/ml of compound treated culture by broth microdilution method; format: functional; conditions: Rhodococcus (subgen. Prescottella) equi; summary of the method: as §1
# [18] = tested on: Prescottella equi; assay: Antibacterial activity against Rhodococcus equi W5234 harboring GyrA Ser83Arg mutation selected on 4 ug/ml of compound treated culture by broth microdilution method; format: functional; conditions: Rhodococcus (subgen. Prescottella) equi; summary of the method: as §1
# [19] = tested on: Prescottella equi; assay: Antibacterial activity against Rhodococcus equi ATCC 6939T harboring GyrA Ser83Arg mutation selected on 12 ug/ml of compound treated culture by broth microdilution method; format: functional; conditions: Rhodococcus (subgen. Prescottella) equi; summary of the method: as §1
# [20] = tested on: Prescottella equi; assay: Antibacterial activity against Rhodococcus equi ATCC 6939T harboring GyrA Asp87Asn mutation selected on 6 ug/ml of compound treated culture by broth microdilution method; format: functional; conditions: Rhodococcus (subgen. Prescottella) equi; summary of the method: as §1
# [21] = tested on: Prescottella equi; assay: Antibacterial activity against Rhodococcus equi ATCC 6939T selected on 1 ug/ml of compound treated culture by broth microdilution method; format: functional; conditions: Rhodococcus (subgen. Prescottella) equi; summary of the method: as §1
# [22] = tested on: Prescottella equi; assay: Antibacterial activity against Rhodococcus equi ATCC 6939T harboring GyrA Asp87Gly mutation selected on 4 ug/ml of compound treated culture by broth microdilution method; format: functional; conditions: Rhodococcus (subgen. Prescottella) equi; summary of the method: as §1
# [23] = tested on: Prescottella equi; assay: Antibacterial activity against Rhodococcus equi ATCC 6939T harboring GyrA Ser83Arg mutation selected on 2 ug/ml of compound treated culture by broth microdilution method; format: functional, organism-based; summary of the method: as §1
# [24] = tested on: Prescottella equi; assay: Antibacterial activity against Rhodococcus equi ATCC 6939T harboring GyrB Asn464Asp mutation selected on 1 ug/ml of compound treated culture by broth microdilution method; format: functional, organism-based; summary of the method: as §1
# [25] = tested on: Prescottella equi; assay: Antibacterial activity against Rhodococcus equi W5234 selected on 4 ug/ml of compound treated culture by broth microdilution method; format: functional; conditions: Rhodococcus (subgen. Prescottella) equi; summary of the method: as §1
compound,measurement,setting,value
O=C(O)c1cn(C2CC2)c2cc(N3CCNCC3)c(F)cc2c1=O [CIPROFLOXACIN],MIC,[1],128 µg/mL
same,MIC,[2],16 µg/mL
same,MIC99,[3],0.42 µg/mL
same,MIC,[4],2 µg/mL
same,MIC,[5],0.5 µg/mL
same,MIC,[6],inactive
same,MIC,[7],32 µg/mL
same,MIC,[8],16 µg/mL
same,MIC,[9],inactive
same,MIC,[10],inactive
same,MIC,[11],2 µg/mL
same,MIC,[12],inactive
same,MIC,[13],inactive
same,MIC,[14],32 µg/mL
same,MIC,[15],16 µg/mL
same,MIC,[16],16 µg/mL
same,MIC,[17],64 µg/mL
same,MIC,[18],32 µg/mL
same,MIC,[19],128 µg/mL
same,MIC,[20],16 µg/mL
same,MIC,[21],1 µg/mL
same,MIC,[22],8 µg/mL
same,MIC,[23],inactive
same,MIC,[24],inactive
same,MIC,[25],8 µg/mL
